An excerpt weighted towards active compounds, which were near 2.9% of everything screened.
SENP8 block-1: blocks human SENP8 cleavage of Nedd8 substrate; recombinant SENP8, Nedd8 substrate fluorescence; inhibition, % at 20 µM; 360,000 compounds, 0.64% hits; in the data active = inhibition mostly above about 40%, no sharp cut-off; inactive = mostly below about 27%
Target sequence (Q96LD8 whole entry, looked up): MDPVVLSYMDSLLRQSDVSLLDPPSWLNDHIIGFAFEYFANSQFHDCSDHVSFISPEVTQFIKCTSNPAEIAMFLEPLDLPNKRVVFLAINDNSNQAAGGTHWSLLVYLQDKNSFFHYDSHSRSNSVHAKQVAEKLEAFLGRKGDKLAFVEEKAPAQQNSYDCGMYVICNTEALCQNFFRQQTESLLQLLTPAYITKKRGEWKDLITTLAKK
SENP6 block: blocks the human protease SENP6; Recombinant SENP6 catalytic domain, aminoluciferin luminescence; inhibition, % at 10 µM; 330,000 compounds, 1.8% hits;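 active = inhibition above about 50% at the single tested dose, limit read from the data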
SENP8 block-2: SENP8 protease inhibition; Q96LD8; purified SENP8, Z-RLRGG-aminoluciferin cleavage, luminescence; inhibition, % at 10 µM; 330,000 compounds, 1.2% hits; AID 2540; in the data active = inhibition above about 50%
SENP7 block: SENP7 protease inhibition; Q9BQF6; recombinant SENP7, Z-RLRGG-aminoluciferin luminescence, 40 min; inhibition, % at 5 µM; 330,000 compounds, 1.5% hits;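 active = inhibition above about 50% at the single test dose, limit read from the data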
HSP90 inh: blocks HSP90-mediated luciferase refolding in reticulocyte lysate; Rabbit reticulocyte lysate, luciferase refolding luminescence, 3 h; inhibition, % at 5.6 µM; 290,000 compounds, 0.91% hits; AID 1789;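 active = inhibition above the screen-wide mean plus 3 SD, computed separately per campaign, cut at about 16% in these data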;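 note: inhibitors lower the luminescence because luciferase stays unfolded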
SENP1 inh: blocks the human SENP1 SUMO protease catalytic domain | Q9P0U3 | recombinant SENP1 catalytic domain, CyPet-SUMO1-YPet FRET cleavage | inhibition, % at 10 µM | 360,000 compounds, 0.21% hits | AID 624204;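 active = inhibition at least 30% at 10 µM, raw YFP signal under a set limit, fluorescence ratio 0.5 to 1.5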
Target sequence (Q9P0U3 419-644 limits assumed): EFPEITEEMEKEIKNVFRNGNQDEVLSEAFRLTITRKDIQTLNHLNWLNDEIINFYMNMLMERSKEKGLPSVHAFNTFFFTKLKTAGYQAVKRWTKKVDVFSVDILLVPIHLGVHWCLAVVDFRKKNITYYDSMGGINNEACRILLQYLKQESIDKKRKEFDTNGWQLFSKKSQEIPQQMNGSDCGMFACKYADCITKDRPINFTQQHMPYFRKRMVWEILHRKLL
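System: Recombinant human SENP1 catalytic domain, His6-tagged | Incubation: Enzyme reaction for 50 min at room temperature, dark | Medium: Tris pH 8 with BME, BSA, NP40 and catalase | Also added: 25 nM SUMO1 FRET substrate | Compound: 10 µM single point, 0.5% DMSO | Measured by: FRET fluorescence in CFP and YFP emission channels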
SENP8 confirm: human SENP8 inhibition, confirmed; shares compounds with SENP7 block; Recombinant SENP8, Z-RLRGG-aminoluciferin luminescence, 60 min; inhibition, % at 12.5 µM; 6,200 compounds, 40% hits; AID 488912;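 active = mean inhibition across replicates above about 50%, limit read from the data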
SENP6 conf: confirmation of human SENP6 protease inhibitors; shares compounds with SENP7 block; 6,200 compounds, 58% hits; recombinant SENP6, Z-RLRGG-aminoluciferin luminescence; inhibition, % at 12.5 µM; AID 488915
SENP7 confirm: confirmation of human SENP7 protease inhibitors. shares compounds with SENP7 block. recombinant SENP7, Z-RLRGG-aminoluciferin luminescence, 40 min. inhibition, % at 12.5 µM. 6,200 compounds, 69% hits. AID 488917
Casp3 select: inhibits human caspase-3 in SENP selectivity test; shares compounds with SENP7 block; purified caspase-3, Z-DEVD-aminoluciferin luminescence, 60 min; inhibition, % at 12.5 µM; 6,200 compounds, 60% hits;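 active = mean inhibition above about 50%, limit read from the data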
Target sequence (P42574 28-227 limits assumed): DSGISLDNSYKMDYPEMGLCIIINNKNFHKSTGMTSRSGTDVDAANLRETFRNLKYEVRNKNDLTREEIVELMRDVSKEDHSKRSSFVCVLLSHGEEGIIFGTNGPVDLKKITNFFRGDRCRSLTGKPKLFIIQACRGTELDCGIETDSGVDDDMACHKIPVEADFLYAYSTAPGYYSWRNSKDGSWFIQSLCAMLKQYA
Luc interf: luminescence interference (SENP counter-screen); shares compounds with SENP7 block; Pre-incubated SENP8/Z-RLRGG-aminoluciferin, luciferase luminescence interference; inhibition, % at 12.5 µM; 6,200 compounds, 39% hits;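 active = mean inhibition above about 50% when retested at one dose, limit read from the data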
Of the large screens only hits and unclear results are named; the others gave an inactive call (follow-up assays come after a bar, where shown).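 Rule for the calls, unless noted: active = mean inhibition above about 50% in the one-dose retest (limit read from the data); inactive = the rest.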

Cc1cc(C)nc(N(C#N)Cc2ccccc2C)n1	SENP7 block 96.2 | SENP8 confirm inactive | SENP6 conf inactive | SENP7 confirm inactive | Casp3 select inactive | Luc interf inactive
O=C(O/N=C/c1ccc(Br)cc1)c1ccc(F)cc1	SENP7 block 76 (no result: HSP90 inh) | SENP8 confirm inactive | SENP6 conf inactive | SENP7 confirm inactive | Casp3 select inactive | Luc interf inactive
COc1cc2ccccc2cc1C(=O)Nc1ccccc1Cl	SENP6 block 58 | SENP8 confirm 72 | SENP6 conf 72 | SENP7 confirm 91 | Luc interf inactive
COC(=O)c1[nH]c2ccc(C)cc2c1NC(=O)Oc1ccccc1	SENP6 block 82, SENP8 block-2 51 | SENP8 confirm inactive | SENP6 conf inactive | SENP7 confirm inactive | Casp3 select inactive | Luc interf inactive
CCOc1nc(-c2ccc(OC)cc2)ccc1-c1noc(-c2ccncc2)n1	none (no result: SENP6 block, SENP8 block-2, SENP7 block, HSP90 inh)
Cc1ccc2c(c1)-n1c(nc3ccccc3c1=O)C(Cc1ccccc1)NC2=O (stereo not given)	none (no result: SENP8 block-1, HSP90 inh, SENP1 inh)
O=C(NCCc1ccccc1Cl)C1CCC(=O)N(CC2CCCCC2)C1 (stereo not given)	none
COC(=O)c1[nH]c2ccccc2c1NC(=O)Oc1ccccc1	none
Cc1n[nH]c(=O)nc1N/N=C/c1ccc(O)c([N+](=O)[O-])c1	SENP8 block-1 55, SENP6 block 65, SENP7 block 65 | SENP8 confirm 50 | SENP6 conf inactive | SENP7 confirm 82 | Casp3 select 77 | Luc interf inactive
CCCCCC(=O)Nc1sc(C)c(C)c1C#N	none
Cc1cccc(C)c1NC(=O)Cn1c(=O)n(CCCC(=O)NC2CCN(Cc3ccccc3)CC2)c(=O)c2ccccc21	none
CCc1ccc2oc(-c3cccc(NC(=O)c4cccnc4)c3)nc2c1	SENP6 block 61.2 | SENP8 confirm inactive | SENP6 conf inactive | SENP7 confirm inactive | Casp3 select inactive | Luc interf inactive
O=C(CS(=O)(=O)c1ccccc1)c1ccc2c(c1)OCCO2	SENP6 block 56.7, SENP7 block 50.7 | SENP8 confirm 62.6 | SENP6 conf 60.3 | SENP7 confirm 86.2 | Casp3 select 81.5 | Luc interf 65.1
COc1cccc(C(=O)Nc2ccc(C(F)(F)F)n(C)c2=O)c1	SENP8 block-2 65, SENP7 block 80 | SENP8 confirm inactive | SENP6 conf inactive | SENP7 confirm 82 | Casp3 select 70 | Luc interf inactive
S=C(Nc1ccccn1)c1ccccn1	SENP8 block-2 67.9, SENP7 block 83.8 | SENP8 confirm 53.4 | SENP6 conf 76.3 | SENP7 confirm 93.5 | Casp3 select 85.6 | Luc interf inactive
Cc1cc(C(=O)CSc2nc(N)cc(=O)[nH]2)ccc1F	SENP8 block-2 89.6 | SENP8 confirm inactive | SENP6 conf inactive | SENP7 confirm inactive | Casp3 select inactive | Luc interf inactive
CC(C)n1nc(C(=O)NNC(=O)c2ccc(OC(F)F)cc2)c2ccccc2c1=O	none (no result: HSP90 inh)
O=C1CC(Nc2ccc(N3CCOCC3)cc2)C(=O)N1CCc1ccccc1 (stereo not given)	none
NC(=O)c1ccccc1NC(=O)Nc1ccc(F)c(Cl)c1	SENP6 block 91.8, SENP8 block-2 92.2, SENP7 block 95.7 | SENP8 confirm 64.5 | SENP6 conf 88.1 | SENP7 confirm 99.2 | Casp3 select 89.7 | Luc interf 90.9
CCCNC(=O)Nc1nc(C(N)c2ccc(OC)cc2)cs1 (stereo not given)	none (no result: SENP6 block, SENP8 block-2, SENP7 block, HSP90 inh)
COc1cc(/C=C2\SC(=S)N(NS(=O)(=O)c3ccc(C)cc3)C2=O)cc(OC)c1OC	none
Cc1ccc(O)c(C(=O)c2cc(C#N)c(=O)n(CC3CCCO3)c2)c1 (stereo not given)	none
O=C(Nc1ccccc1N1CCOCC1)c1cc2ccccc2o1	none
CCCC(=O)Nc1ccc(-c2nc3cc(C)ccc3o2)cc1	SENP6 block 71.4, SENP7 block 71.1 | SENP8 confirm inactive | SENP6 conf 50.2 | SENP7 confirm 74.2 | Casp3 select inactive | Luc interf inactive
O=c1c2ccccc2nnn1CSc1ccccc1	SENP6 block 87, SENP8 block-2 75, SENP7 block 78 | SENP8 confirm 81 | SENP6 conf 81 | SENP7 confirm 96 | Casp3 select 88 | Luc interf 85
CC1CC(C)(C)Nc2ccc(OC(=O)c3ccco3)cc21 (stereo not given)	none
CCNC(=O)NC(=O)COC(=O)c1ccccc1SCC(=O)NC(=O)NCC	SENP6 block 95, SENP8 block-2 93, SENP7 block 93 | SENP8 confirm 96 | SENP6 conf 96 | SENP7 confirm 102 | Casp3 select 98 | Luc interf 85
Cc1ccc(C(=O)OCC(=O)Nc2ccc(Cl)cn2)s1	none (no result: HSP90 inh)
CN(C)S(=O)(=O)Oc1ccc(C(=O)Nc2cccc(Cl)c2)cc1	SENP6 block 58, SENP8 block-2 70, SENP7 block 75 | SENP8 confirm 83 | SENP6 conf 82 | SENP7 confirm 96 | Casp3 select 63 | Luc interf 72
Cc1ccc(NCc2ccccc2O)cc1C	SENP6 block 52.5 | SENP8 confirm inactive | SENP6 conf inactive | SENP7 confirm 74.3 | Casp3 select inactive | Luc interf 57.4
CCCCNC(=O)c1sc(=S)n2c1[nH]c(=O)c1ccccc12	SENP6 block 85.1 | SENP8 confirm inactive | SENP6 conf inactive | SENP7 confirm inactive | Casp3 select inactive | Luc interf inactive
CC1CCC2C(=O)N(c3ccc(C(=O)Oc4cccc5cccnc45)cc3)C(=O)C2C1 (stereo not given)	none
COC(=O)c1cccc(NC(=O)c2cccc(OC)c2)c1	SENP6 block 85, SENP8 block-2 65, SENP7 block 84 | SENP8 confirm 69 | SENP6 conf 71 | SENP7 confirm 94 | Casp3 select 85 | Luc interf 78
CC1(CCC(=O)N2CCCC(N3CCN(c4cccc(C(F)(F)F)c4)CC3)C2)CC1 (stereo not given)	none
Cc1cc(C=C2C(=O)c3ccccc3C2=O)c(C)n1-c1ccc(C(=O)O)cc1	none

Screens deposited in PubChem BioAssay by several laboratories.
